Laboratory results: article PMC5869691 (Organic letters, 2018)
In brackets after ≈: the same amount, converted by molar mass.

Experiments:
bacterial membranes = assay: SYTOX uptake assay; assay type: cell-based; conditions: SYTOX fluorescence; positive control 12,3,2,3,12
Procedure, shortened: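 All synthetic test compounds were run in a SYTOX uptake assay for membrane damage in S. aureus cells. Uptake was scored qualitatively as positive or negative.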

S. aureus = assay: minimum inhibitory concentration; assay type: cell-based, Staphylococcus aureus
Procedure, shortened: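 Each synthetic test compound was tested against S. aureus SH1000, with USA300 and ATCC33591 as additional strains. MIC was read in both iron-rich medium (IRM) and iron-depleted medium (IDM), and values are given in μM. Vancomycin was the positive control run in parallel.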

SMILES	membrane disruption (SYTOX uptake) (bacterial membranes)	MIC against S. aureus (S. aureus) [µM]
CC(=O)[C@H](C)C[C@@H](C)C[C@H](C)CC[C@@H](O)C[C@@H](O)[C@@H](CC(C)C)[C@@H](O)c1cc(O)cc(O)c1 [Baulamycin B, baulamycin B]	exception	500 (≈ 233 µg/mL)
CCC(=O)[C@H](C)C[C@@H](C)C[C@H](C)CC[C@@H](O)C[C@@H](O)[C@@H](CC(C)C)[C@@H](O)c1cc(O)cc(O)c1 [Baulamycin A, baulamycin A]	tested positive for membrane disruption	
